Values after ≈ are worked out from the molar mass of the structure shown.
Tests used:
Aspergillus fumigatus [1] = assay: Antifungal activity against Aspergillus fumigatus assessed as FICI in presence of voriconazole; assay type: functional
How it was run: (§1)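 Checkerboard combination scored by fractional inhibitory concentration index. Acylhydrazone serially diluted 16 to 0.015 μg/mL (11 dilutions). Partner drug in seven dilutions: fluconazole 12 to 0.19 μg/mL, amphotericin B 5 to 0.078 μg/mL, caspofungin, itraconazole or voriconazole 8 to 0.007 μg/mL.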

Aspergillus fumigatus [2] = assay: Antifungal activity against Aspergillus fumigatus measured after 24 to 72 hrs; assay type: functional
How it was run: (§2)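 Modified CLSI broth microdilution with inoculum per M27A3. Compounds were serially diluted 32 to 0.03 μg/mL. Media: C. neoformans in HEPES-buffered YNB without amino acids (pH 7.0, 2% glucose); Candida strains in YNB without ammonium sulfate or amino acids plus 1% asparagine (pH 7.0, 2% glucose); A. fumigatus in RPMI (pH 7.0, 2% glucose).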

Cryptococcus neoformans [3] = assay: Antifungal activity against Cryptococcus neoformans H99 assessed as FICI in presence of voriconazole; assay type: functional, var grubii H99; how it was run: as §1
[Candida] auris [4] = Antifungal activity against Candida auris assessed as FICI in presence of caspofungin; assay type: functional, Candidozyma auris; how it was run: as §1
Cryptococcus neoformans [5] = assay: Antifungal activity against Cryptococcus neoformans H99 assessed as FICI in presence of fluconazole; assay type: functional, var grubii H99; how it was run: as §1
Candida albicans [6] = assay: Antifungal activity against Candida albicans measured after 24 to 72 hrs; assay type: functional; how it was run: as §2
[Candida] auris [7] = Antifungal activity against Candida auris assessed as FICI in presence of voriconazole; assay type: functional, Candidozyma auris; how it was run: as §1
Candida parapsilosis [8] = assay: Antifungal activity against Candida parapsilosis measured after 24 to 72 hrs; assay type: functional; settings: Lodderomyces parapsilosis; how it was run: as §2
Cryptococcus neoformans [9] = assay: Fungicidal activity against Cryptococcus neoformans H99 measured up to 96 hrs by time-kill assay; assay type: functional, organism-based; settings: var grubii H99
How it was run: (§3)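 Overnight C. neoformans washed in PBS and resuspended in HEPES-buffered YNB, pH 7.4. 2 × 10⁴ cells exposed to a range of drug concentrations in 10 mL with 0.5% DMSO final, at 37°C, 5% CO₂, shaking at 200 rpm. Aliquots sampled over 96 h, diluted and plated on YPD; CFU counted after 48 h at 30°C.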

Candida parapsilosis [10] = assay: Antifungal activity against Candida parapsilosis assessed as FICI in presence of itraconazole; assay type: functional; how it was run: as §1
Pichia kudriavzevii [11] = assay: Antifungal activity against Candida krusei 6258 assessed as FICI in presence of fluconazole; assay type: functional; how it was run: as §1
[Candida] auris [12] = Antifungal activity against Candida auris assessed as FICI in presence of fluconazole; assay type: functional, Candidozyma auris; how it was run: as §1
Pichia kudriavzevii [13] = assay: Antifungal activity against fluconazole-resistant Candida krusei assessed as FICI in presence of itraconazole; assay type: functional
How it was run: (§4)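 Checkerboard in 96-well plate. Test compound diluted 16 to 0.015 μg/mL (11 dilutions) against the partner drug in seven dilutions: fluconazole 12 to 0.19 μg/mL, caspofungin, itraconazole or voriconazole 8 to 0.007 μg/mL. Fractional inhibitory concentration index (FICI) calculated from the combinations.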

Cryptococcus neoformans [14] = assay: Antifungal activity against Cryptococcus neoformans H99 assessed as FICI in presence of amphotericin B; assay type: functional, var grubii H99; how it was run: as §1
Candida albicans [15] = assay: Antifungal activity against Candida albicans assessed as FICI in presence of voriconazole; assay type: functional; how it was run: as §1
[16] = Selectivity index, ratio of LD50 for human HepG2 cells to MIC80 for Cryptococcus neoformans H99; assay type: toxicity; settings: read-out: Selectivity Index
How it was run: (§5)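 SI = LD₅₀/MIC₈₀. Cytotoxicity: A549 or HepG2 cells (DMEM, 10% FBS, passage 7, 10⁵ cells/well) adhered 14 h, then exposed to 0.03–128 μg/mL for 24 or 48 h at 37°C, 5% CO₂; MTT 4 h, formazan dissolved in DMSO, read at 570 nm. MIC₈₀ against C. neoformans from broth microdilution in HEPES-buffered YNB, pH 7.0.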

Pichia kudriavzevii [17] = assay: Antifungal activity against Candida krusei measured after 24 to 72 hrs; assay type: functional
How it was run: (§6)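 MIC by modified CLSI broth microdilution. Candida strains grown in YNB without ammonium sulfate or amino acids with 1% asparagine, pH 7.0, 2% glucose. Inoculum per CLSI M27A3. Compound serially diluted 32 to 0.03 μg/mL. Incubation 37°C, 5% CO₂, 24–72 h, then OD450. MIC80 taken as the lowest concentration giving 80% growth inhibition versus untreated control.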

Candida albicans [18] = assay: Antifungal activity against Candida albicans assessed as FICI in presence of itraconazole; assay type: functional; how it was run: as §1
[Candida] auris [19] = Antifungal activity against Candida auris assessed as FICI in presence of itraconazole; assay type: functional, Candidozyma auris; how it was run: as §1
Pichia kudriavzevii [20] = assay: Antifungal activity against fluconazole-resistant Candida krusei assessed as FICI in presence of caspofungin; assay type: functional; how it was run: as §4
A549 = assay: Cytotoxicity against human A549 cells after 24 to 48 hrs by MTT assay; assay type: functional; settings: read-out: LD50 (the source's name)
How it was run: (§7)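 A549 and HepG2 kept in DMEM with 10% FBS and 1% pen-strep. At passage 7, seeded at 10⁵ cells/well and allowed to adhere 14 h. Compound added at 0.03–128 μg/mL, untreated wells as controls. Incubation 37°C, 5% CO₂ for 24 or 48 h. MTT (5 mg/mL in PBS) added for 4 h, formazan dissolved in DMSO, OD570.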

Candida parapsilosis [21] = assay: Antifungal activity against Candida parapsilosis assessed as FICI in presence of fluconazole; assay type: functional; how it was run: as §1
Cryptococcus neoformans [22] = assay: Fungicidal activity against Cryptococcus neoformans H99 measured after 72 hrs by time-kill assay; assay type: functional, var grubii H99; how it was run: as §3
Pichia kudriavzevii [23] = assay: Antifungal activity against fluconazole-resistant Candida krusei assessed as FICI in presence of voriconazole; assay type: functional; how it was run: as §4
Aspergillus fumigatus [24] = assay: Antifungal activity against Aspergillus fumigatus assessed as FICI in presence of fluconazole; assay type: functional; how it was run: as §1
Pichia kudriavzevii [25] = assay: Antifungal activity against Candida krusei 6258 assessed as FICI in presence of voriconazole; assay type: functional; how it was run: as §1
[26] = Selectivity index, ratio of LD50 for human A549 cells to MIC80 for Cryptococcus neoformans H99; assay type: toxicity; settings: read-out: Selectivity Index; how it was run: as §5
Candida albicans [27] = assay: Antifungal activity against Candida albicans assessed as FICI in presence of fluconazole; assay type: functional; how it was run: as §1
Pichia kudriavzevii [28] = assay: Antifungal activity against Candida krusei 6258 assessed as FICI in presence of itraconazole; assay type: functional; how it was run: as §1
Pichia kudriavzevii [29] = assay: Antifungal activity against Candida krusei 6258 assessed as FICI in presence of caspofungin; assay type: functional; how it was run: as §1
HepG2 = assay: Cytotoxicity against human HepG2 cells after 24 to 48 hrs by MTT assay; assay type: functional; settings: read-out: LD50 (the source's name); how it was run: as §7
Aspergillus fumigatus [30] = assay: Antifungal activity against Aspergillus fumigatus assessed as FICI in presence of itraconazole; assay type: functional; how it was run: as §1
Cryptococcus neoformans [31] = assay: Antifungal activity against Cryptococcus neoformans H99 measured after 24 to 72 hrs; assay type: functional; settings: var grubii H99; how it was run: as §2
Candida albicans [32] = assay: Antifungal activity against Candida albicans assessed as FICI in presence of caspofungin; assay type: functional; how it was run: as §1
Pichia kudriavzevii [33] = assay: Antifungal activity against fluconazole-resistant Candida krusei assessed as FICI in presence of fluconazole; assay type: functional; how it was run: as §4
Cryptococcus neoformans [34] = assay: Antifungal activity against Cryptococcus neoformans H99 assessed as FICI in presence of itraconazole; assay type: functional, var grubii H99; how it was run: as §1
Pichia kudriavzevii [35] = assay: Antifungal activity against multi-drug resistant Candida krusei measured after 24 to 72 hrs; assay type: functional; how it was run: as §6
[Candida] auris [36] = Antifungal activity against Candida auris measured after 24 to 72 hrs; assay type: functional; settings: Candidozyma auris; how it was run: as §2
Candida parapsilosis [37] = assay: Antifungal activity against Candida parapsilosis assessed as FICI in presence of voriconazole; assay type: functional; how it was run: as §1
Candida parapsilosis [38] = assay: Antifungal activity against Candida parapsilosis assessed as FICI in presence of caspofungin; assay type: functional; how it was run: as §1

## O=C(N/N=C/c1cc(Br)ccc1O)c1ccc(Br)cc1Br
Aspergillus fumigatus [1]
  fractional inhibitory concentration index (FICI): 0.515
Aspergillus fumigatus [2]
  MIC80: > 16 µg/mL
Cryptococcus neoformans [3]
  fractional inhibitory concentration index (FICI): 0.072
[Candida] auris [4]
  fractional inhibitory concentration index (FICI): 2
Cryptococcus neoformans [5]
  fractional inhibitory concentration index (FICI): 0.065
Candida albicans [6]
  MIC80: > 16 µg/mL
[Candida] auris [7]
  fractional inhibitory concentration index (FICI): 1.125
Candida parapsilosis [8]
  MIC80: 8 µg/mL (≈ 16.8 µM)
Cryptococcus neoformans [9]
  Activity: Dose-dependent effect
Candida parapsilosis [10]
  fractional inhibitory concentration index (FICI): 2.098
Pichia kudriavzevii [11]
  fractional inhibitory concentration index (FICI): 1.002
[Candida] auris [12]
  fractional inhibitory concentration index (FICI): 2
Pichia kudriavzevii [13]
  fractional inhibitory concentration index (FICI): 0.375
Cryptococcus neoformans [14]
  fractional inhibitory concentration index (FICI): 0.086
Candida albicans [15]
  fractional inhibitory concentration index (FICI): 0.256
[16]
  selectivity ratio: 1070
Pichia kudriavzevii [17]
  MIC80: 8 µg/mL (≈ 16.8 µM)
Candida albicans [18]
  fractional inhibitory concentration index (FICI): 0.128
[Candida] auris [19]
  fractional inhibitory concentration index (FICI): 1.016
Pichia kudriavzevii [20]
  fractional inhibitory concentration index (FICI): 2
A549
  CC50: 64 µg/mL (≈ 134 µM)
Candida parapsilosis [21]
  fractional inhibitory concentration index (FICI): 1.015
Cryptococcus neoformans [22]
  MFC100: 0.06 µg/mL (≈ 0.126 µM)
Pichia kudriavzevii [23]
  fractional inhibitory concentration index (FICI): 1.063
Aspergillus fumigatus [24]
  fractional inhibitory concentration index (FICI): 2
Pichia kudriavzevii [25]
  fractional inhibitory concentration index (FICI): 1.06
[26]
  selectivity ratio: 1070
Candida albicans [27]
  fractional inhibitory concentration index (FICI): 2
Pichia kudriavzevii [28]
  fractional inhibitory concentration index (FICI): 2.015
Pichia kudriavzevii [29]
  fractional inhibitory concentration index (FICI): 1.002
HepG2
  CC50: 64 µg/mL (≈ 134 µM)
Aspergillus fumigatus [30]
  fractional inhibitory concentration index (FICI): 0.484
Cryptococcus neoformans [31]
  MIC80: 0.06 µg/mL (≈ 0.126 µM)
Candida albicans [32]
  fractional inhibitory concentration index (FICI): 0.502
Pichia kudriavzevii [33]
  fractional inhibitory concentration index (FICI): 2
Cryptococcus neoformans [34]
  fractional inhibitory concentration index (FICI): 0.072
Pichia kudriavzevii [35]
  MIC80: > 16 µg/mL
[Candida] auris [36]
  MIC80: > 16 µg/mL
Candida parapsilosis [37]
  fractional inhibitory concentration index (FICI): 0.135
Candida parapsilosis [38]
  fractional inhibitory concentration index (FICI): 1.5
